In the library only some 2.1% were active in any assay of this set; here they are far more common.
PABP FP inh: blocks human PABP binding to poly(A) RNA; fluorescence polarization; inhibition, % at 35 µM; 290,000 tested, 1% active; AID 2014;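 also: calls also rest on retests at 20 µM and on dose response follow-up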
Target sequence (P11940 whole entry, looked up): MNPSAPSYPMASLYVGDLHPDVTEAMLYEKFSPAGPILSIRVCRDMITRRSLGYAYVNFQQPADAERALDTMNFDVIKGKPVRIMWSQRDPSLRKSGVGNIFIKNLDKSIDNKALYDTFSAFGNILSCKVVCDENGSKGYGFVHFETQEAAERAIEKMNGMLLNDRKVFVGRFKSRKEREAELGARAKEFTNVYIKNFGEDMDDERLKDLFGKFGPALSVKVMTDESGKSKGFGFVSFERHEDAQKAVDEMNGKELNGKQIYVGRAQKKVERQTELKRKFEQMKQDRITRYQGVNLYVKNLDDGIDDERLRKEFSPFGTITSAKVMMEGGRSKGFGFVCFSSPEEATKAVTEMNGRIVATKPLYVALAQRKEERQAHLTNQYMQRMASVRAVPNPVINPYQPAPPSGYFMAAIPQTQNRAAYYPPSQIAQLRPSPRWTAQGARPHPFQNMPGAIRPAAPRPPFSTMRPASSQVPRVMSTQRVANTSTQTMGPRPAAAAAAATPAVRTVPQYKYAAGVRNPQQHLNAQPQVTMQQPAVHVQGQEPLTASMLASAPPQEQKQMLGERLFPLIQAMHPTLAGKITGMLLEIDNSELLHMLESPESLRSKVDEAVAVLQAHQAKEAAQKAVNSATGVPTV
MLLE-PAM2 inh: blocks PAM2 peptide binding to the PABP1 MLLE domain; P11940; GST-MLLE / FITC-PAM2 fluorescence polarization; inhibition, % at 20 µM; 360,000 tested, 0.36% active; in the data active = inhibition above about 35%, passing the limit was not always enough
NS3 helicase inh: blocks Hepatitis C virus NS3 helicase unwinding. AID 1800. 290,000 tested, 0.56% active. inhibition, % at 10.9 µM. NS3 helicase DNA unwinding, Cy5 molecular beacon fluorescence;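 active = inhibition above the mean of all tested compounds plus 3 SD, set per campaign, cut at about 35% in these data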
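Assay system – hepatitis C virus NS3 helicase domain fragment enzyme · Buffer or medium – MOPS pH 6.5, MgCl2, DTT, Tween20, BSA · Reagent – Cy5/quencher beacon DNA duplex and ATP to start · Compound – single 10.9 µM dose · Timing – 1 h at 25 °C · Technique – Cy5 beacon fluorescence read at start and 1 h · Measure – % inhibition of unwinding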
ZTA DNA inh: ZTA (EBV) inhibition in EBNA-1 counter-screen. ZTA-DNA binding, fluorescence polarization. P03206. AID 2234. 320,000 tested, 0.15% active. inhibition, % at 11 µM; in the data active = inhibition above about 33%
EBNA-1 inhibitor: blocks EBNA-1 binding to DNA. inhibition, % at 14.8 µM. EBNA-1 DNA binding, fluorescence polarization. AID 1950. 300,000 tested, 0.34% active; in the data active = inhibition above about 28%
eIF4H FP inh: inhibitors of RNA binding by human eIF4H; eIF4H fluorescence polarization binding assay; AID 2012; Q15056; 290,000 tested, 0.94% active; inhibition, % at 35 µM;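 also: calls also rest on retests at 20 µM and on dose response follow-up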
Large screens that a line does not name were inactive; ! = a repeat was not active. Unless noted, no rule for the calls is given here.

CCc1n(CC(O)COC2CCCCC2)c2ccccc2[n+]1C (stereo not given)	PABP FP inh 53
COc1ccc(CCNc2nc(-c3ccc(NC(C)=O)cc3)cs2)cc1OC	none
Cc1cc(C=O)c(C)n1-c1ccc(N2CCOCC2)c([N+](=O)[O-])c1	PABP FP inh 69.6, eIF4H FP inh 82.1
CN(C)c1cc2c3ccccc3n(C)c2cc1N	MLLE-PAM2 inh 64 (no result: PABP FP inh, NS3 helicase inh, ZTA DNA inh, EBNA-1 inhibitor, eIF4H FP inh)
Cc1cc(C=O)c(C)n1-c1ccc(N2CCCC2)c([N+](=O)[O-])c1	none
CSC1=NCCN1C(=O)Cc1ccc(F)cc1	none
CC(=O)C(Sc1nccc(-c2cccs2)n1)C(C)=O	MLLE-PAM2 inh 36
O=c1[nH]c(CS(=O)(=O)c2ccccc2)nc2ccccc12	none
c1ccc(Cc2nnc3sc(-c4ccncc4)nn23)cc1	MLLE-PAM2 inh 42
COc1ccc(NC(=O)c2ccco2)cc1N	PABP FP inh 74, eIF4H FP inh 92
COc1ccc(OC)c(NC(=O)c2ccc3c(=O)n(CCc4ccccc4)c(=S)[nH]c3c2)c1	none
CCCOc1ccc(C(=O)OCC(=O)c2c(N)n(C)c(=O)n(C)c2=O)cc1OCC	none
COc1cccc(-c2nc(=S)c3c(n2CCCO)CCCC3)c1	MLLE-PAM2 inh 40.9
CC1=CC(C#N)(C#N)C(C#N)(C#N)C(c2ccccc2)N1 (stereo not given)	PABP FP inh 102.1, eIF4H FP inh 102.4 (no result: MLLE-PAM2 inh)
COC(=O)C1=C(C)Nc2c(c(=O)n(C)c(=O)n2C)C1c1cccnc1 (stereo not given)	none
CCNC(=O)CCSc1nc2cc(Cl)ccc2o1	none
CC(=O)Nc1ccc(C(=O)OCC(=O)c2cccc([N+](=O)[O-])c2)cc1	none
CCCCn1c(N)c(N(CC(C)C)C(=O)CCCc2nc3ccccc3s2)c(=O)[nH]c1=O	none (no result: PABP FP inh, NS3 helicase inh, eIF4H FP inh)
Cc1ccc(C)n1-c1ccc(N(C)C)cc1	ZTA DNA inh 180, EBNA-1 inhibitor 109
CC=Cc1cc(OC)c2c(c1)C(C)C(c1ccc(O)c(OC)c1)O2 (stereo not given)	none (no result: PABP FP inh, NS3 helicase inh, ZTA DNA inh, EBNA-1 inhibitor, eIF4H FP inh)
Cc1[nH]c(=S)c(C#N)c(-c2ccco2)c1C(=O)N(C)C	PABP FP inh 18.5
CSCCC(NC(=O)c1ccc(Cl)cc1Cl)C(=O)OC1CCCCC1=O (stereo not given)	none (no result: PABP FP inh, NS3 helicase inh, eIF4H FP inh)
COc1ccc(/C=N/Nc2nc(-c3cccnc3)nc3ccccc23)c(OC)c1	none
COc1ccc(C2NCCc3cc(OC)c(OC)cc32)cc1OC (stereo not given)	none
CCN(CC)c1cccc(OCC(=O)N(C)CCC#N)c1	PABP FP inh 56.6, eIF4H FP inh 60.4
COc1ccc2nc(-c3ccco3)c(-c3ccco3)nc2c1	PABP FP inh 87, MLLE-PAM2 inh 40, eIF4H FP inh 98
COc1ccc2c(c1)c(=O)oc1c(C)c(OCc3ccc(C(=O)O)cc3)ccc12	none
CC(=O)N(C)c1ccc(NC(=O)c2ccc([N+](=O)[O-])cc2Cl)cc1	none
O=C(CN1CCN(Cc2ccc(F)cc2Cl)C1=O)NCCc1ccc(Cl)cc1	none
COC(=O)C1CC(=O)N(c2ccc(OCc3ccccc3Cl)cc2)C1 (stereo not given)	PABP FP inh 43.9, eIF4H FP inh 102.9
CCOC(=O)C1=C(O)/C(=C/N(C)C)N=C1C	PABP FP inh 89, eIF4H FP inh 89
Cc1cc(C)n(CC2CC(=O)N(c3ccc(C)c(Cl)c3)C2=O)n1 (stereo not given)	PABP FP inh 100, eIF4H FP inh inconclusive
CCCCc1nc2ccccc2c(=O)n1NC(=O)c1c(O)c2ccccc2n(C)c1=O	none
CN1/C(=C\C=N\NC(=O)c2cccnc2)C(C)(C)c2ccccc21	none
Cc1nc(N)sc1-c1csc(Nc2cccc(C(=O)O)c2)n1	PABP FP inh 53, eIF4H FP inh 85 (no result: ZTA DNA inh, EBNA-1 inhibitor)
Cc1ccc(S(=O)(=O)N2CN(Cc3ccco3)c3nc4ccccc4nc32)cc1	PABP FP inh 51.3, eIF4H FP inh inconclusive
O=C1Nc2cc(Cl)cnc2N2CCCC12 (stereo not given)	eIF4H FP inh 61
CC(O)/C=C/c1ccc2ccccc2n1 (stereo not given)	MLLE-PAM2 inh 38
Cc1nn(-c2ccccc2)c(Oc2ccccc2)c1C=O	PABP FP inh 88.1, eIF4H FP inh active
O=C(N/N=C/c1cc2c(cc1[N+](=O)[O-])OCO2)c1cccnc1	PABP FP inh 30, eIF4H FP inh 85
CC(=O)Nc1ccc(N/C=C2/CCCC2=O)cc1	none
Cc1c(N2C(=O)c3ccc4c5c(ccc(c35)C2=O)CC4)c(=O)n(-c2ccccc2)n1C	PABP FP inh 71, eIF4H FP inh 93
O=C(O)c1cn[nH]c1-c1cccc([N+](=O)[O-])c1	eIF4H FP inh 98.5
Cc1ncc([N+](=O)[O-])n1CCO	eIF4H FP inh 5.6
O=C(CSc1nnc(SCc2cccc3ccccc23)s1)c1ccc2c(c1)OCO2	none
CCOc1ccc(NC(=O)CN(C)C(=O)CSC(C)C(=O)Nc2cc(C)on2)cc1OCC (stereo not given)	PABP FP inh 55.3
O=c1c2cc(N3CCOCC3)ccc2[nH]c(=S)n1Cc1ccco1	PABP FP inh 57, eIF4H FP inh 91 (no result: NS3 helicase inh)
CC1(C)Oc2ccc3ccc(=O)oc3c2C(N2CCCCC2)C1O (stereo not given)	eIF4H FP inh 42.2
COc1ccc(S(=O)(=O)N(C(=O)C(C)C)c2ccc3oc(=O)sc3c2)cc1	MLLE-PAM2 inh 38.4
O=C(NCc1ccccc1)/C(=C\c1ccc(O)cc1)NC(=O)c1ccco1	none
O/N=C/c1ccc2cccc(OCc3ccccc3)c2n1	none
NC(=O)c1cc2cc(Cc3ccccc3Cl)ccc2oc1=O	none
CC1(C)Oc2ccc3ccc(=O)oc3c2[C@H](O)[C@H]1O	none (no result: PABP FP inh, NS3 helicase inh, EBNA-1 inhibitor, eIF4H FP inh)
N=C1/C(=C/c2ccc(-c3cccc(C(=O)O)c3)o2)C(=O)N=C2SC(CC(=O)N3CCOCC3)=NN12	PABP FP inh 58.1, eIF4H FP inh 61.7
Cc1ccc(/C(O)=C2\C(=O)C(=O)N(CC(C)O)C2c2ccccn2)cc1 (stereo not given)	none
COc1ccc(N2C(=O)CC(N(CCc3ccc(OC)c(OC)c3)C(=S)Nc3ccccc3)C2=O)cc1 (stereo not given)	none
CCN(CCNCC(O)COCc1ccc(Cl)cc1)c1cccc(C)c1 (stereo not given)	eIF4H FP inh 14
CCN(Cc1ccccc1)C(=O)COC(=O)Cc1c[nH]c2ccccc12	none (no result: PABP FP inh, NS3 helicase inh, ZTA DNA inh, EBNA-1 inhibitor, eIF4H FP inh)
Cc1cc2cc(CNC(=O)c3ccc4c(c3)OCO4)ccc2n1C	PABP FP inh 64, MLLE-PAM2 inh 56, eIF4H FP inh 61
CC(=O)c1c(C)cc(C)c(CSc2nc(C)cc(=O)[nH]2)c1C	MLLE-PAM2 inh 44
CCCCN(Cc1ccccc1)C1CCN(Cc2ccccc2)CC1	none
Nc1c(C(=O)c2ccc(Cl)cc2)oc2ccccc12	PABP FP inh 61.7, eIF4H FP inh active
N#CC1=C(N)C(C#N)(C#N)C(c2cccnc2)C2CCCC=C12 (stereo not given)	eIF4H FP inh 120.5 (no result: MLLE-PAM2 inh)
CCC(OC(=O)CC1Sc2ccccc2NC1=O)C(=O)NCC1CCCO1 (stereo not given)	MLLE-PAM2 inh 40
COc1cc(NC(=O)Cn2nc(-c3ccc(F)cc3)ccc2=O)ccc1-n1cnnn1	eIF4H FP inh 101.7
Cc1nc(CC(=O)NNS(=O)(=O)c2ccc3ccccc3c2)cs1	none
COc1ccc(Cl)cc1NC(=S)Nc1cccc(C)c1	none
